{"source": "ChEMBL document CHEMBL3259628", "about": "“Discovery of novel 2-((pyridin-3-yloxy)methyl)piperazines as α7 nicotinic acetylcholine receptor modulators for the treatment of inflammatory disorders” (J Med Chem, 2014)", "key": {"[1]": {"molecular_target": "Cytochrome P450 2C19 (Homo sapiens, UniProt P33261)", "sequence (P33261 whole entry, canonical isoform)": "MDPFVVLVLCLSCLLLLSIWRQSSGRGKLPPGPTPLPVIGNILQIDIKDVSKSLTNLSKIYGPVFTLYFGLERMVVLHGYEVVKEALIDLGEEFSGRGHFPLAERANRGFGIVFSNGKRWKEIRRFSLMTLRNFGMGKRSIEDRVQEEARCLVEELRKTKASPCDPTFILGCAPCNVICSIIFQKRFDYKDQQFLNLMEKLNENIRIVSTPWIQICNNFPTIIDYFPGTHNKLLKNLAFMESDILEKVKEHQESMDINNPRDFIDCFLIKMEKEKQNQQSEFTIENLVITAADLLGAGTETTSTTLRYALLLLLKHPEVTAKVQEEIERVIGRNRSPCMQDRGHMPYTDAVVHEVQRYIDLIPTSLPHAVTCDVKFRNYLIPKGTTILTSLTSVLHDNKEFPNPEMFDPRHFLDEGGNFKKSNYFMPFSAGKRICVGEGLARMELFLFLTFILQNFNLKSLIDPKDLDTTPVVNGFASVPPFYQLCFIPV", "assay": "Inhibition of CYP2C19 (unknown origin)", "assay_type": "ADME", "summary_of_the_method": "(§1)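 Each of five Cyp isoforms assayed with single probe substrates rather than a substrate cocktail. Run in duplicate at Cerep. IC50 lines come from a 5-concentration titration curve.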"}, "[2]": {"organism": "Rattus norvegicus", "assay": "Inhibition of rat sodium channel site 2 at 10 uM", "summary_of_the_method": "(§2)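 Receptor, ion channel and transporter binding panel run at Cerep in duplicate. Percent inhibition measured at 10 μM compound.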"}, "[3]": {"assay": "Half life in rat at 15 mg/kg, po", "assay_type": "ADME, organism-based", "design": "dose 15 mg/kg, route oral", "conditions": "in vivo"}, "[4]": {"tested_on": "Mus musculus", "assay": "(§3) Antiinflammatory activity against ovalbumin-induced allergic lung inflammation BALB/c mouse model assessed as reduction in total blood cells in brochoalveolar lavage fluid at 1 mg/kg, po bid administered on day 29 to 31 post ovalbumin challenge measured 8 hrs post last challenge relative to vehicle-treated control", "assay_type": "functional", "summary_of_the_method": "(§4)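 Balb/c mice sensitized with ovalbumin by IP injection on days 1 and 14, then challenged intranasally with 100 μg ovalbumin on days 29, 30 and 31. Compound in saline given orally starting 30 min before each challenge; groups of six mice. Sham groups were saline-sensitized and allergen-challenged. BAL taken 8 h after the last challenge, with differential cell counts on slides.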"}, "[5]": {"tested_on": "Mus musculus", "assay": "as §3, with “neutrophils” for “total blood cells”", "assay_type": "functional", "conditions": "Bronchoalveolar lavage", "summary_of_the_method": "as §4"}, "[6]": {"assay": "Clearance in mouse at 1 mg/kg, iv", "assay_type": "ADME, organism-based", "design": "dose 1 mg/kg, route intravenous", "conditions": "in vivo"}, "[7]": {"assay": "Clearance in rat at 1 mg/kg, iv", "assay_type": "ADME, organism-based", "design": "dose 1 mg/kg, route intravenous", "conditions": "in vivo"}, "[8]": {"molecular_target": "Neuronal acetylcholine receptor subunit alpha-7 (Rattus norvegicus, UniProt Q05941)", "sequence (Q05941 whole entry)": "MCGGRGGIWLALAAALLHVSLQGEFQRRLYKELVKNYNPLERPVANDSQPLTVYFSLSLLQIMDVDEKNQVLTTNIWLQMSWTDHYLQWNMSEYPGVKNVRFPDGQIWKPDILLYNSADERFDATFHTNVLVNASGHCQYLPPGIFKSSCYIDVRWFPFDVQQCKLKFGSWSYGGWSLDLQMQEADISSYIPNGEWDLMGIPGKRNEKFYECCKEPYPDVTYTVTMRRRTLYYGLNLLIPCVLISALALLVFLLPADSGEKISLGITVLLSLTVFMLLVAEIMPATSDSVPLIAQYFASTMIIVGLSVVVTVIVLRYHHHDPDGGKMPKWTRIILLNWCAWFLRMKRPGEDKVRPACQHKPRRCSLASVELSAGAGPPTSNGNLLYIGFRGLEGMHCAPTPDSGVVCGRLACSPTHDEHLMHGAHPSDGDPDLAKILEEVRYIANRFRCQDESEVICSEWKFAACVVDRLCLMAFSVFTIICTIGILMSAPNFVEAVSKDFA", "assay": "Inhibition of biotinylated alpha-bungarotoxin binding to alpha7 nAChR in rat PC12 cells by FACS analysis", "assay_type": "cell-based, PC-12", "summary_of_the_method": "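Rat PC12 cells in binding buffer (PBS, 1.0% FBS, 0.02% sodium azide), 0.1% DMSO; biotinylated α-bungarotoxin 10 nM final, 1 h at room temperature; nonspecific binding defined with 1.5 μM unlabeled toxin. After washing, phycoerythrin-streptavidin 1.0 μg/mL final, 15 min in the dark; read by FACS. Screened at 10 and 1 μM, then eight-point 3-fold dilution IC50; mean of two or more experiments.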"}, "[9]": {"molecular_target": "Cytochrome P450 1A2 (Homo sapiens, UniProt P05177)", "sequence (P05177 whole entry)": "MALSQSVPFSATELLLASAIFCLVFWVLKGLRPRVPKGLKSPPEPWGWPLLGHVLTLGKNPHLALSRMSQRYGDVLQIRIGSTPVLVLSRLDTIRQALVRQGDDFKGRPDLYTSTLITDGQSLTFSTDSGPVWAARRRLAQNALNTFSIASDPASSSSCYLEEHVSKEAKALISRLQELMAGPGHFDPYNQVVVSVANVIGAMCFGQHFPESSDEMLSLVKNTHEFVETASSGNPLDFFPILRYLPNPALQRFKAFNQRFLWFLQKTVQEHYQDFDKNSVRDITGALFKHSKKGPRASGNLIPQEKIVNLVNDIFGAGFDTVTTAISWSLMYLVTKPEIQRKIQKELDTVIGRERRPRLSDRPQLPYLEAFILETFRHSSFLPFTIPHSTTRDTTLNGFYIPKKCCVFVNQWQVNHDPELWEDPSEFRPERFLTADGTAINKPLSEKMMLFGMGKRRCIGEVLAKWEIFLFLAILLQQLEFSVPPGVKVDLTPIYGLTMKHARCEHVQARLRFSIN", "assay": "Inhibition of CYP1A2 (unknown origin)", "assay_type": "ADME", "summary_of_the_method": "as §1"}, "[10]": {"tested_on": "Mus musculus", "assay": "as §3, with “in neutrophils” for “in total blood cells”, “at 30” for “at 1”", "assay_type": "functional, organism-based", "design": "dose 30 mg/kg", "conditions": "Bronchoalveolar lavage", "summary_of_the_method": "as §4"}, "[11]": {"molecular_target": "Neuronal acetylcholine receptor; alpha4/beta2 (Homo sapiens, UniProt P17787+P43681)", "assay": "Inhibition of human alpha4beta2 nAChR at 10 uM by binding assay"}, "[12]": {"assay": "Half life in mouse at 1 mg/kg, iv", "assay_type": "ADME, organism-based", "design": "dose 1 mg/kg, route intravenous", "conditions": "in vivo"}, "[13]": {"tested_on": "Mus musculus", "assay": "as §3, with “eosinophils” for “total blood cells”", "assay_type": "functional", "summary_of_the_method": "as §4"}, "[14]": {"molecular_target": "Histamine H3 receptor (Homo sapiens) (UniProt Q9Y5N1)", "sequence (Q9Y5N1 whole entry)": "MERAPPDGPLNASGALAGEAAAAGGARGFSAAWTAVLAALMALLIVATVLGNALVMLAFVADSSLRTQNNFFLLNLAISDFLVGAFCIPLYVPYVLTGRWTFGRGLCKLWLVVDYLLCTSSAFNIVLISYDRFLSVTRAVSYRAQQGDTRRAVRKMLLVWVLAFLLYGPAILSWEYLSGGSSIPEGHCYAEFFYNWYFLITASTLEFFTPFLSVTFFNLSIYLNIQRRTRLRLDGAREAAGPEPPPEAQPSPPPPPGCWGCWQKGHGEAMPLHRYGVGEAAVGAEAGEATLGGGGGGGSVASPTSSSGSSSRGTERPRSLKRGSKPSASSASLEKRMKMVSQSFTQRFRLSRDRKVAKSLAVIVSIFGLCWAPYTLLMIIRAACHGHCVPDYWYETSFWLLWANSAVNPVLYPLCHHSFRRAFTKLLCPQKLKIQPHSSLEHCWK", "assay": "Inhibition of human histamine H3 receptor at 10 uM", "summary_of_the_method": "as §2"}, "[15]": {"assay": "Ratio of drug uptake in brain to plasma in iv dosed mouse measured after 5 to 30 mins", "assay_type": "ADME, organism-based", "conditions": "brain and plasma, read-out: BPR"}, "[16]": {"assay": "Cmax in mouse at 5 mg/kg, po", "assay_type": "ADME, organism-based", "design": "dose 5 mg/kg, route oral", "conditions": "in vivo"}, "[17]": {"tested_on": "Mus musculus", "assay": "as §3, with “in eosinophils” for “in total blood cells”, “at 0.2” for “at 1”", "assay_type": "functional, organism-based", "design": "dose 0.2 mg/kg", "summary_of_the_method": "as §4"}, "[18]": {"tested_on": "Mus musculus", "assay": "as §3, with “in neutrophils” for “in total blood cells”, “at 5” for “at 1”", "assay_type": "functional", "conditions": "Bronchoalveolar lavage", "summary_of_the_method": "as §4"}, "[19]": {"assay": "Oral bioavailability in rat at 15 mg/kg", "assay_type": "ADME, organism-based", "conditions": "in vivo"}, "[20]": {"assay": "Half life in rat at 1 mg/kg, iv", "assay_type": "ADME, organism-based", "design": "dose 1 mg/kg, route intravenous", "conditions": "in vivo"}, "[21]": {"assay": "Oral bioavailability in mouse at 5 mg/kg", "assay_type": "ADME, organism-based", "conditions": "in vivo"}, "[22]": {"molecular_target": "Cytochrome P450 2D6 (Homo sapiens, UniProt P10635)", "sequence (P10635 whole entry)": "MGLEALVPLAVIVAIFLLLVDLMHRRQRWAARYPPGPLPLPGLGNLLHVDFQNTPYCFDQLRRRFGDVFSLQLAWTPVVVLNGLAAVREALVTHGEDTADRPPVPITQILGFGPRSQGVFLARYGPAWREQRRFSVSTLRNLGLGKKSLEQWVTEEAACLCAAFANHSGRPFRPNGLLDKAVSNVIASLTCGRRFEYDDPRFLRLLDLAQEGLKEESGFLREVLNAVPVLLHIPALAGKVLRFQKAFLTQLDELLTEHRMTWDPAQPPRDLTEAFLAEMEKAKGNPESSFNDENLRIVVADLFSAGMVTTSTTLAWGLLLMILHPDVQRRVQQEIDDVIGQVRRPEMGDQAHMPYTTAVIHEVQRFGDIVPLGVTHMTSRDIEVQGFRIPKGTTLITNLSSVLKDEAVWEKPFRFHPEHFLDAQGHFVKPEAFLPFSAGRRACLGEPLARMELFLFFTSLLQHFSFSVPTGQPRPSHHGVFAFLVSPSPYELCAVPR", "assay": "Inhibition of CYP2D6 (unknown origin)", "assay_type": "ADME", "summary_of_the_method": "as §1"}, "[23]": {"tested_on": "Mus musculus", "assay": "as §3, with “in eosinophils” for “in total blood cells”, “at 30” for “at 1”", "assay_type": "functional, organism-based", "design": "dose 30 mg/kg", "summary_of_the_method": "as §4"}, "[24]": {"assay": "Cmax in rat at 15 mg/kg, po", "assay_type": "ADME, organism-based", "design": "dose 15 mg/kg, route oral", "conditions": "in vivo"}, "[25]": {"tested_on": "Mus musculus", "assay": "as §3, with “in eosinophils” for “in total blood cells”, “at 5” for “at 1”", "assay_type": "functional", "summary_of_the_method": "as §4"}, "[26]": {"tested_on": "Mus musculus", "assay": "as §3, with “at 0.2” for “at 1”", "assay_type": "functional, organism-based", "design": "dose 0.2 mg/kg", "summary_of_the_method": "as §4"}, "[27]": {"molecular_target": "Cytochrome P450 3A4 (Homo sapiens, UniProt P08684)", "sequence (P08684 whole entry)": "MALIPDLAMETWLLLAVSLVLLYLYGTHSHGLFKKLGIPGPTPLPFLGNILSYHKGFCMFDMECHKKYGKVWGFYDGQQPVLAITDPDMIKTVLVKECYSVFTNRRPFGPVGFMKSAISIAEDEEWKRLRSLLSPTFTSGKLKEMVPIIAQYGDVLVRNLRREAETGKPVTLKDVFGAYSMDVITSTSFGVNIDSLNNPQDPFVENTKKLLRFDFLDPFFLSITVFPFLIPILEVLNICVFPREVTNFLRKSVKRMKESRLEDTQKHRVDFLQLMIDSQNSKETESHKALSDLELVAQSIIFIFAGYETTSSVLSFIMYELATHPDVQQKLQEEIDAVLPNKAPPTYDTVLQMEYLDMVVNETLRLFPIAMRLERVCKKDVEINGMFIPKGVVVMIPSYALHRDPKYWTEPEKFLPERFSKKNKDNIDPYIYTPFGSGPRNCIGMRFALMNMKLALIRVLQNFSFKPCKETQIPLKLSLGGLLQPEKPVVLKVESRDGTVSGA", "assay": "Inhibition of CYP3A4 (unknown origin)", "assay_type": "ADME", "summary_of_the_method": "as §1"}, "[28]": {"assay": "Half life in mouse at 5 mg/kg, po", "assay_type": "ADME, organism-based", "design": "dose 5 mg/kg, route oral", "conditions": "in vivo"}, "[29]": {"molecular_target": "Cytochrome P450 2C9 (Homo sapiens, UniProt P11712)", "sequence (P11712 whole entry)": "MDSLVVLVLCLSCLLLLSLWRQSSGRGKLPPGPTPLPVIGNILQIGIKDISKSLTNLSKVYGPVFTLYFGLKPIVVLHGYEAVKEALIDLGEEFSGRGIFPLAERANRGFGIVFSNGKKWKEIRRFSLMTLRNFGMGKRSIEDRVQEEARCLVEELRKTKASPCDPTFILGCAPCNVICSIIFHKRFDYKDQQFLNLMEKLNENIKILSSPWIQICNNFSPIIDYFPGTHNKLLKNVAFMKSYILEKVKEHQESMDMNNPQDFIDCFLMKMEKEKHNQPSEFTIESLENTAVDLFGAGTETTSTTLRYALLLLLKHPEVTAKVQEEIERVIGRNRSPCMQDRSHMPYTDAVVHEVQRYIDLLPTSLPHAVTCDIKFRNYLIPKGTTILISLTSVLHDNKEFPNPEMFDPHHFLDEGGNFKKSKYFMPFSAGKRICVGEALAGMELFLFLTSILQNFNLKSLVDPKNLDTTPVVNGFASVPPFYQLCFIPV", "assay": "Inhibition of CYP2C9 (unknown origin)", "assay_type": "ADME", "summary_of_the_method": "as §1"}, "[30]": {"tested_on": "Mus musculus", "assay": "as §3, with “in neutrophils” for “in total blood cells”, “at 0.2” for “at 1”", "assay_type": "functional, organism-based", "design": "dose 0.2 mg/kg", "conditions": "Bronchoalveolar lavage", "summary_of_the_method": "as §4"}, "[31]": {"molecular_target": "Voltage-gated inwardly rectifying potassium channel KCNH2 (Homo sapiens, UniProt Q12809)", "sequence (Q12809 whole entry)": "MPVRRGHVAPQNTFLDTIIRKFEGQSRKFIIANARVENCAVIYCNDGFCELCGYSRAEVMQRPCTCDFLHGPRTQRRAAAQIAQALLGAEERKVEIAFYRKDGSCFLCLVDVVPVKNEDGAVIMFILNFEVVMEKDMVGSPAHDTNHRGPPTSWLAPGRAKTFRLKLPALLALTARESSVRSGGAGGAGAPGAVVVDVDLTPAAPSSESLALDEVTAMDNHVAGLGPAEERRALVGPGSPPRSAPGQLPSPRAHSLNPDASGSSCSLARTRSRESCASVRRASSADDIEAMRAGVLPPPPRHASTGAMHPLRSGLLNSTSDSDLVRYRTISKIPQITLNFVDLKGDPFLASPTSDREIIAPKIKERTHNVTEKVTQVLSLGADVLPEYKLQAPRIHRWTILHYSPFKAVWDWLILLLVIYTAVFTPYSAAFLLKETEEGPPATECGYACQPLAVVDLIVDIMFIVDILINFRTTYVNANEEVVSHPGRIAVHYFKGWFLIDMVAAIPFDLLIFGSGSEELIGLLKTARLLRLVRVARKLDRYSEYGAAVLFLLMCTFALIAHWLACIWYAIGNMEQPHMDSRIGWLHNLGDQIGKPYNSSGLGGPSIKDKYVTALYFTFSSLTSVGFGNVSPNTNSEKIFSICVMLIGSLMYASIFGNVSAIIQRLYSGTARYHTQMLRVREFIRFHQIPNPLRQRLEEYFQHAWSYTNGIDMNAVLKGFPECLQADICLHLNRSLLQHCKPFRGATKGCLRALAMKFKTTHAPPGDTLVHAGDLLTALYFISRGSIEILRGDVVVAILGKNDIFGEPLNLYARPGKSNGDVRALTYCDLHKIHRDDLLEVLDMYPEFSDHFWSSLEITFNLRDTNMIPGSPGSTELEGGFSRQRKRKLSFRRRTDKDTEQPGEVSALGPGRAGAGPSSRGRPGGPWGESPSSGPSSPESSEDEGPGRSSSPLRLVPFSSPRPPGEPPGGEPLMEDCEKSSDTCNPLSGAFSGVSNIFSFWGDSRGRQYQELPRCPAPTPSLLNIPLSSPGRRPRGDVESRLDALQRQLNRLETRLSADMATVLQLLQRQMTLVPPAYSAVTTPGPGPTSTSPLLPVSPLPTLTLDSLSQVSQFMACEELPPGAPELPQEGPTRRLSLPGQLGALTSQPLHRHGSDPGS", "assay": "Inhibition of human ERG by whole-cell voltage clamp assay"}, "[32]": {"tested_on": "Mus musculus", "assay": "as §3, with “at 5” for “at 1”", "assay_type": "functional", "summary_of_the_method": "as §4"}, "[33]": {"tested_on": "Mus musculus", "assay": "as §3, with “at 30” for “at 1”", "assay_type": "functional, organism-based", "design": "dose 30 mg/kg", "summary_of_the_method": "as §4"}}, "note": "Active and inactive are the calls of the source. The calls are words filed in the database; no cut-off is given here."}
{"smiles": "COc1ccc(NC(=O)N2CCNC[C@@H]2COc2cccnc2)cc1.Cl", "values": [{"measurement": "IC50", "setting": "[1]", "value": "> 100", "unit": "µM"}, {"measurement": "inhibition", "setting": "[2]", "value": 48, "unit": "%"}, {"measurement": "half-life", "setting": "[3]", "value": 2.35, "unit": "h"}, {"measurement": "inhibition in vivo at 1 mg/kg", "setting": "[4]", "value": 53, "unit": "%"}, {"measurement": "inhibition in vivo at 1 mg/kg", "setting": "[5]", "value": 61, "unit": "%"}, {"measurement": "clearance", "setting": "[6]", "value": 103, "unit": "mL/min/kg"}, {"measurement": "clearance", "setting": "[7]", "value": 86, "unit": "mL/min/kg"}, {"measurement": "IC50", "setting": "[8]", "value": 0.019, "unit": "µM"}, {"measurement": "IC50", "setting": "[9]", "value": "> 100", "unit": "µM"}, {"measurement": "inhibition", "setting": "[10]", "value": "inactive"}, {"measurement": "inhibition", "setting": "[11]", "value": 10, "unit": "%"}, {"measurement": "half-life", "setting": "[12]", "value": 0.65, "unit": "h"}, {"measurement": "inhibition in vivo at 1 mg/kg", "setting": "[13]", "value": 48, "unit": "%"}, {"measurement": "inhibition", "setting": "[14]", "value": 86, "unit": "%"}, {"measurement": "Kp", "setting": "[15]", "value": "≤ 0.06"}, {"measurement": "Cmax", "setting": "[16]", "value": 950, "unit": "nM"}, {"measurement": "inhibition", "setting": "[17]", "value": "inactive"}, {"measurement": "inhibition in vivo at 5 mg/kg", "setting": "[18]", "value": 70, "unit": "%"}, {"measurement": "bioavailability", "setting": "[19]", "value": 89, "unit": "%"}, {"measurement": "half-life", "setting": "[20]", "value": 1.22, "unit": "h"}, {"measurement": "bioavailability", "setting": "[21]", "value": 76, "unit": "%"}, {"measurement": "IC50", "setting": "[22]", "value": "> 100", "unit": "µM"}, {"measurement": "inhibition", "setting": "[23]", "value": "inactive"}, {"measurement": "Cmax", "setting": "[24]", "value": 751, "unit": "ng/mL"}, {"measurement": "inhibition in vivo at 5 mg/kg", "setting": "[25]", "value": 74, "unit": "%"}, {"measurement": "inhibition", "setting": "[26]", "value": "inactive"}, {"measurement": "IC50", "setting": "[27]", "value": "> 100", "unit": "µM"}, {"measurement": "half-life", "setting": "[28]", "value": 1.73, "unit": "h"}, {"measurement": "IC50", "setting": "[29]", "value": "> 100", "unit": "µM"}, {"measurement": "inhibition", "setting": "[30]", "value": "inactive"}, {"measurement": "IC50", "setting": "[31]", "value": 31, "unit": "µM"}, {"measurement": "inhibition in vivo at 5 mg/kg", "setting": "[32]", "value": 63, "unit": "%"}, {"measurement": "inhibition", "setting": "[33]", "value": "inactive"}]}
